Assay outcomes deposited in PubChem BioAssay by several laboratories.
Yeast life ext: compounds extending yeast replicative lifespan, primary screen, S. cerevisiae, OD615. S. cerevisiae growth with nicotinamide; deaD strain in restrictive glucose medium. inhibition of the nicotinamide effect, % at 10 µM. actives 0.68% (n = 130,000). AID 775, 2007;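 active = inhibition above a set limit, placed 3 SD over the median of all compounds, cut at about 26% in these data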;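 also: 0% = nicotinamide-treated wells and 100% = cells grown without nicotinamide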
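Test system – modified budding yeast, DeaD strain · Compound – single dose 10 µM compound, 0.25% DMSO · Times – culture preincubation 4 h, compound exposure 48 h, both 30 °C · Detection – optical density (absorbance) at 615 nm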
Measles CPE: compounds protecting cells from measles virus cytopathic effect, primary screen, measles RdRp inhibitor project, single point, MLSMR library, absorbance; protection (pct of control), % at 4 µM; actives 1.5% (n = 140,000); AID 841, 2007; Measles virus-infected cells, CPE protection; in the data active = protection mostly above about 24%, no sharp cut-off; inactive = mostly below about 26%
RAM inhibit: inhibitors of the yeast RAM network, primary screen, dse1pr::URA3 reporter, 5-FOA selection | inhibition, % at 50 µM | AID 868, 2007 | S. cerevisiae dse1pr::URA3 reporter, 5-FOA growth OD615, 2 d; analog-sensitive cbk1-as2 kinase mutant strain | actives 1.8% (n = 190,000);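 active = inhibition above a set limit, 3 SD over mean compound inhibition, cut at about 8.4% in these data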;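 also: 0% = DMSO-only wells with no growth and 100% = 10 µM 1-NA-PP1 full growth; inhibition rescues growth on 5-FOA so higher OD means more RAM inhibition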
BB579 growth dn: growth inhibitors of yeast BB579 in restrictive medium, primary screen, yeast lifespan-shortening project, S. cerevisiae; actives 0.51% (n = 140,000); OD615, 48 h; inhibition, % at 10 µM;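 active = inhibition above a set limit, 3 SD over the mean compound inhibition, cut at about 44% in these data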
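controls = amphotericin B 10 µg/mL, positive | assay system = DeaD yeast strain BB579 | schedule = 48 h compound exposure at 30 °C after 4 h preincubation | detection = OD615 turbidity measurement | medium = restrictive CSMM-D medium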
Active calls of the source: *. An excerpt weighted towards active compounds, which were near 3.6% of everything screened.

What do the screens show for `CCCc1ccc(Oc2cn[nH]c2-c2ccc(O)c(C)c2O)cc1`?
Yeast life ext: -15.0; Measles CPE: 7.5; RAM inhibit: 0.5; BB579 growth dn: 99.6*

What do the screens show for `CCOC(=O)N1CCN(C(=O)C2CCN(Cc3nc(-c4ccccc4C)oc3C)CC2)CC1`?
Yeast life ext: -8.1; Measles CPE: 52.7*; RAM inhibit: 0.3; BB579 growth dn: -46.0

Results for Cc1nnc(SCc2ccccc2)nc1/C=C/NOCc1ccc(Cl)cc1Cl ?
Yeast life ext: 11.3; Measles CPE: 3.7; RAM inhibit: 8.5*; BB579 growth dn: -13.9

What do the screens show for `CC(=O)CCN1CCOCC1`?
Yeast life ext: -9.8; Measles CPE: 93.8*; RAM inhibit: -0.5; BB579 growth dn: 18.8

How did Cc1ccc2c(c1)C(=NC1CCCCC1)c1cc3ccccc3nc1-2 do in these assays?
Yeast life ext: -9.2; RAM inhibit: 3.3; BB579 growth dn: 59.7*

How did Cc1cc(C(=O)O)c(C)n1-c1ccccc1 do in these assays?
Yeast life ext: 14.0; Measles CPE: 39.6*; RAM inhibit: 1.0; BB579 growth dn: -69.0

What do the screens show for `O=C(Nc1ccccc1)N1CCn2c(nc3ccccc32)C1`?
Yeast life ext: -6.4; Measles CPE: 47.8*; RAM inhibit: 2.2; BB579 growth dn: -12.0

What do the screens show for `O=C(O)CCCCCn1c(SCc2cc(=O)n3cc(Cl)ccc3n2)nc2ccsc2c1=O`?
Yeast life ext: -0.8; Measles CPE: 4.8; RAM inhibit: 4.1; BB579 growth dn: -41.7

How did O=C(CSc1ccccn1)C12CC3CC(CC(C3)C1)C2 do in these assays?
RAM inhibit: 2.1

Results for O=c1[nH]c2ccccc2nc1C(Cl)c1ccccc1 (configuration not stated) ?
Yeast life ext: 37.4*; Measles CPE: 12.1; RAM inhibit: -0.6; BB579 growth dn: -42.1

How did CCn1c(CNc2ccc(Cl)cc2)nnc1SCC#N do in these assays?
RAM inhibit: 0.2

Results for COc1ccc(OCc2nnc(SCC(=O)c3ccccc3)o2)cc1 ?
RAM inhibit: 1.3

How did Fc1ccc(C(CCCn2nnc(-c3cccnc3)n2)c2ccc(F)cc2)cc1 do in these assays?
Yeast life ext: 0.7; Measles CPE: 5.4; RAM inhibit: 10.0*; BB579 growth dn: -29.4

Results for N#Cc1cnn2c3c(cnc12)C(=O)N1CCc2ccccc2C1C3 (configuration not stated) ?
RAM inhibit: 5.1

How did COc1ccc(COc2cc(-c3cccc(OC)c3)nc3ccc(NC(=O)c4ccc(Cl)cc4)cc23)cc1 do in these assays?
Yeast life ext: 2.6; Measles CPE: 14.7; RAM inhibit: 8.4*; BB579 growth dn: -42.0

How did CC(=O)N1/C(=C/c2ccc(N(C)C)cc2)C(=O)c2ccccc21 do in these assays?
RAM inhibit: -1.9

What do the screens show for `CSc1nc(-c2ccco2)nn1C(=O)c1cccs1`?
Yeast life ext: -8.4; Measles CPE: 18.7; RAM inhibit: 3.6; BB579 growth dn: 8.1

What do the screens show for `Cc1nn(-c2ccccc2)c2nc(C(F)(F)F)[nH]c(=O)c12`?
Yeast life ext: -2.3; Measles CPE: 40.9*; RAM inhibit: -0.5; BB579 growth dn: 6.6

What do the screens show for `O=C(NNC(=S)NC(=O)C12CC3CC(CC(C3)C1)C2)c1ccncc1`?
Yeast life ext: -3.5; Measles CPE: 3.4; RAM inhibit: -1.2; BB579 growth dn: 74.3*

How did CC(=O)Oc1c(C(=O)c2nnc(C)o2)c(=O)n(C)c2ccccc12 do in these assays?
Yeast life ext: 54.3*; Measles CPE: 8.0; RAM inhibit: 0.3; BB579 growth dn: 19.0

How did Cc1cnc(C(=O)Oc2c(C)ccc(C)c2C)cn1 do in these assays?
RAM inhibit: 1.4

How did CC(C)OC(=O)c1ccc(Cn2nnc3ccccc3c2=O)cc1 do in these assays?
Yeast life ext: -6.3; Measles CPE: 38.7*; RAM inhibit: 0.5; BB579 growth dn: -35.0

Results for Nc1c(CO)nnn1-c1ccccc1 ?
Yeast life ext: 5.9; Measles CPE: 8.1; RAM inhibit: -0.1; BB579 growth dn: -5.9

What do the screens show for `CCOc1cccc(OCCCCN2CCOCC2)c1`?
Yeast life ext: -0.9; Measles CPE: 79.9*; RAM inhibit: 1.6; BB579 growth dn: -29.7

What do the screens show for `COc1ccc(C)cc1NC(=O)NNC(=O)C1CCC(C(C)(C)C)CC1` (configuration not stated)?
RAM inhibit: 2.1

How did CCN(CC)S(=O)(=O)c1ccc(NC(=O)COC(=O)c2ccc(NC(=O)CC#N)cc2)cc1 do in these assays?
RAM inhibit: 2.6

What do the screens show for `O=C(Oc1ccc2c(c1)O/C(=C\c1ccncc1)C2=O)c1ccccc1`?
Yeast life ext: 22.7; Measles CPE: 39.6*; RAM inhibit: -1.4; BB579 growth dn: -40.6

How did NC(=O)c1cc2cc(Cc3ccccc3Cl)ccc2oc1=O do in these assays?
RAM inhibit: 4.7

What do the screens show for `CC(C)CC1(C)NC(=O)N(CC(=O)Nc2ccc3c(c2)CCC3)C1=O` (configuration not stated)?
RAM inhibit: 0.5

What do the screens show for `Cc1ccc(NC(=O)CSc2nnc(-c3n[nH]c4ccccc34)n2-c2ccccc2)c(C)c1`?
Yeast life ext: -3.4; Measles CPE: 13.3; RAM inhibit: 0.5; BB579 growth dn: -7.2

What do the screens show for `O=C(NCC1CCCO1)c1ccc2c(=O)n(CC3CCCO3)c(SCC(=O)N3CCCC3)nc2c1` (configuration not stated)?
RAM inhibit: 1.8

How did CCOc1ccc(-c2nc(-c3cccnc3)no2)cc1 do in these assays?
Measles CPE: 34.4*; RAM inhibit: 0.1; BB579 growth dn: -27.5

How did CCCOc1ccc(N2CC(C(=O)Nc3ccc(N4CCOCC4)cc3)CC2=O)cc1 (configuration not stated) do in these assays?
RAM inhibit: 5.2

Results for COc1cccc(OCCNC(=O)c2ccccc2Sc2ccccc2C#N)c1 ?
Yeast life ext: -0.8; Measles CPE: 11.6; RAM inhibit: 4.1; BB579 growth dn: -4.1

Results for COc1ccc(O)c(C(=O)CC(=O)c2ccccc2)c1 ?
Yeast life ext: -29.8; Measles CPE: 5.2; RAM inhibit: 2.5; BB579 growth dn: -13.1

How did COc1ccc(C2CC3(CC(C)(C)NC(=S)N3)Oc3cc(O)cc(C)c32)cc1 (configuration not stated) do in these assays?
Yeast life ext: 1.1; Measles CPE: 16.3; RAM inhibit: 9.7*; BB579 growth dn: -5.0

What do the screens show for `COc1ccc(-n2cccc2/C=C2\C(=N)N3N=C(C(C)C)SC3=NC2=O)cc1`?
RAM inhibit: 11.1*

How did CCc1nnc(NC(=O)CSc2nnc(COc3cccc(C)c3)o2)s1 do in these assays?
Yeast life ext: 27.2*; Measles CPE: 8.9; RAM inhibit: 1.8; BB579 growth dn: -12.1
